Screening results (PubChem BioAssay)
SKKanGAS inh: SKKanGAS growth inhibition; S. pyogenes SKKanGAS, kanamycin growth, BacTiter-Glo, 6 h; inhibition, % at 7.5 µM; 300,000 tested, 1.3% active; AID 1662;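 active = mean replicate score, as percent of positive control median, at least 50; inconclusive = mean below 50 but one replicate at or above 50; inactive = mean and every replicate below 50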;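 note: strain carries kanamycin resistance gene driven by streptokinase promoter and grows in 40 µg/ml kanamycin; loss of luminescence reflects streptokinase promoter inhibition or plain growth inhibition; 0% = median of DMSO wells and 100% = positive control at its reference dose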
Rad51 HR inh: Rad51 (human) homologous recombination inhibition. inhibition, % at 10 µM. 200,000 tested, 0.085% active. AID 1385. hRad51 DNA strand exchange, fluorescence dequenching;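 active = inhibition above 40% at the single screening dose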;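 note: 0% = DMSO control wells and 100% = blanks with heterologous ssDNA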
Target sequence (Q06609 whole entry, looked up): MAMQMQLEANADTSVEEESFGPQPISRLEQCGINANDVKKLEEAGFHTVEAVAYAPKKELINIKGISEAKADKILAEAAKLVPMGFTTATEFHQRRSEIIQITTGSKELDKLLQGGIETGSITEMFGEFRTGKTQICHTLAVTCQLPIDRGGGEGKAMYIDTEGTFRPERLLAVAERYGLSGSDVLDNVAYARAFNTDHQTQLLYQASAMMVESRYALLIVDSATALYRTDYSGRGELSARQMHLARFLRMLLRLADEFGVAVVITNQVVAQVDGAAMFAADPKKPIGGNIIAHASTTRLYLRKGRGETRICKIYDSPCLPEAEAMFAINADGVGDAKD
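Assay system: Human Rad51 nucleoprotein filaments preassembled on unlabelled ssDNA | Reagent: Donor/quencher-labelled 47-bp dsDNA substrate | Doses: One concentration, 10 µM final | Times: 37 °C 15-min filament assembly, 30-min compound preincubation, 15-min exchange | Technique: Fluorescein emission 520 nm, excitation 485 nm | Benchmarks: Plate control and blank wells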
Autophagy mod: modulators of autophagy | 190,000 tested, 0.98% active | calls only at 10 µM (by protocol) | MEF GFP-LC3 puncta imaging; test concentration mostly 10 µM;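 active = percentage of spot-positive cells more than 3 SD above its plate mean, without a fluorescence outlier flag or 80% toxicity; inconclusive = no clear call, values can overlap the other calls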;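 note: spot-positive cell cutoff set from DMSO-treated cells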
Cl transport mod: KCC2 (human) Cl- transport modulation | KCC2 cells, thallium flux FluoZin-2 fluorescence | AID 1456 | Q9H2X9 | 190,000 tested, 2.2% active | B-score of Tl+ flux slope (higher = more flux/activation; lower = inhibition) at 10 µM;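 active = thallium flux slope and its plate-corrected score both differing from the plate sample mean at a set confidence after two filtering rounds, in either direction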;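 note: slope of fluorescence scaled to starting intensity during 10 to 20 s after thallium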
WT yeast gro inh: growth inhibition of WT yeast, mitochondrial fusion screen. mitochondrial fusion phenotypic screen, WT strain. 190,000 tested, 2.1% active. inhibition, % at 10 µM; in the data active = inhibition above about 58%; tested in S. cerevisiae
Ins promoter up: MIN6 insulin promoter up-regulation; MIN6 insulin promoter-GFP reporter, high-content imaging; stronger effect = higher value; z-score at 5 µM; 190,000 tested, 0.3% active; AID 1625;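 active = z-score above 3 at 5 µM with at least 500 cells counted in the well; inconclusive = wells under 500 cells, flagged as cytotoxic or low count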
* hit, by the source's call; i = inactive; ? = inconclusive; nt = no result shown; + = active, no number. Most compounds without a hit are left out; they make up all but 4.2% or so of the library.

SMILES	SKKanGAS inh	Rad51 HR inh	Autophagy mod	Cl transport mod	WT yeast gro inh	Ins promoter up
O=C(COc1ccc(/C=N/NC(=O)c2ccccc2)cc1)Nc1ccc([N+](=O)[O-])cc1	-2	14	i	0.65	8	nt
CCOC(=O)N1CCN(S(=O)(=O)c2ccc(C(=O)Nc3nnc(C)o3)cc2)CC1	-4	-3	i	0.78	-16	0.45
O=C(NNc1ncc(C(F)(F)F)cc1Cl)c1ccc(Cl)c(Cl)c1	15	18	nt	nt	nt	0.05
Cc1ccc(NC(CNS(=O)(=O)c2ccc(Cl)cc2)c2ccccc2)cc1 (centres undefined)	43	1	i	nt	88*	-0.63
O=C(NCC1CCCO1)c1ccc(Br)o1 (centres undefined)	1	41*	i	0.06	-7	-0.39
O=c1cc(-c2ccco2)oc2c1ccc1ccccc12	-8	-2	i	0.66	20	0.49
c1ccc(-c2cnc(CSc3nnc4ccccn34)o2)cc1	-4	2	i	0.052	3	-0.38
COc1ccc(NC(=O)NNS(=O)(=O)c2ccc(OC)c(OC)c2)c(OC)c1	-4	nt	nt	nt	nt	nt
O=C(O)CN1C(=O)/C(=C\c2cc(Br)ccc2OCc2ccc(Cl)cc2)SC1=S	94*	nt	nt	nt	nt	nt
Cn1c(SCC(=O)c2cc3ccccc3o2)nnc1-c1ccccc1	3	0	nt	-7.2*	8	1.5
CCC(=O)c1ccc(N2CCN(C(=O)Cc3ccccc3)CC2)c(F)c1	5	-17	i	-1.5	-2	0.45
O=C(/C=C/c1ccco1)NC(=S)Nc1ccc(N2CCOCC2)c(Cl)c1	87*	3	i	1.7	21	-0.77
CCOCCCNC(=O)c1cc(C)nn1-c1ccccc1	-5	10	i	0.77	0	-0.94
CC1(c2ccc([N+](=O)[O-])cc2)CC(C)(C)N(C(=O)c2ccccc2)c2ccccc21 (centres undefined)	46	-44	i	-0.93	77*	-4
O=C(/C=C/c1ccccc1)NC(=S)Nc1ccc(N2CCOCC2)c(Cl)c1	-8	nt	i	nt	-3	-0.92
COC(=O)c1cnn2c(C(F)(F)F)cc(-c3ccc(F)cc3)nc12	-14	-3	i	0.17	20	4.2*
O=C(CC1Sc2ccccc2NC1=O)NCc1ccc(Cl)cc1 (centres undefined)	-3	19	i	0.055	-14	-0.54
O=C(NCCc1ccccc1C(F)(F)F)C1CCC(=O)N(C2CC2)C1 (centres undefined)	11	nt	nt	nt	nt	nt
Cc1cc(C)c(C(=O)CN2C(=O)NC3(CCCCCC3)C2=O)cc1C	8	1	+	-0.1	-4	-0.86
COc1ccccc1C(=O)NC(=O)CSc1nncn1C(C)C	-3	nt	nt	nt	nt	nt
Oc1ccc(N=Nc2ccccc2C(F)(F)F)c2cccnc12	98*	nt	nt	nt	nt	nt
Cc1c(Cl)ccc2c(C(=O)NC(C)c3ccncc3)cc(-c3ccncc3)nc12 (centres undefined)	18	1	i	0.019	35	-0.65
O=S1(=O)Nc2c(ccc3cccnc23)-c2ccccc21	112*	nt	i	4.1*	31	0.62
COc1cccc(-c2nc(NCc3ccccc3)c3ccccc3n2)c1O	-1	nt	nt	nt	nt	nt
C[C@@H]1C(=O)O[C@H]2[C@H](O)[C@@]34[C@H]5C[C@@H](C(C)(C)C)[C@]36[C@@H](OC(=O)[C@@H]6O)O[C@@]4(C(=O)O5)[C@@]12O	2	nt	nt	nt	nt	nt
SMILES	SKKanGAS inh	Rad51 HR inh	Autophagy mod	Cl transport mod	WT yeast gro inh	Ins promoter up
COc1cc(/C=N/NC(=O)Cc2csc(C)n2)ccc1OCC(C)C	17	0	i	-1.4	1	-0.44
O=C(C1=C[C@H](C2CCCCC2)C[C@H](OCc2ccc(CO)cc2)O1)N1CCOCC1	-3	8	i	-0.55	6	-1.1
Cc1ccc(/C=N/n2c(-c3ccccc3)n[nH]c2=S)cc1	8	nt	nt	nt	nt	nt
CCc1ccc(C(C(=O)NCc2ccc(OC)cc2)N(CCOC)C(=O)Cc2cccs2)cc1 (centres undefined)	-2	7	i	-3.5	-1	-0.87
CC1CCN(CC(=O)Nc2ccc(N3CCCCCC3)cc2)CC1	-11	-8	i	0.76	3	2
Cn1cc(Br)c(C(=O)Nc2sc3c(c2C(N)=O)CCC3)n1	-3	-2	i	0.014	-6	1.4
COc1ccccc1NC(=O)C(C)OC(=O)C1CCC(C(C)(C)C)CC1 (centres undefined)	33	nt	nt	nt	nt	nt
O=C(C1=C[C@@H](C2CCCCC2)C[C@@H](OCc2ccc(CO)cc2)O1)N1CCN(Cc2ccccc2)CC1	18	-4	i	-0.63	64*	-0.13
CC(NC(=O)CCCc1ccccc1)c1ccncc1 (centres undefined)	-1	nt	nt	nt	nt	nt
O=C(N/N=C/c1ccc[nH]1)c1cc(-c2ccc(Cl)cc2)nc2ccccc12	34	nt	i	0.48	69*	-1.4
COc1ccc(S(=O)(=O)NC(C)C(=O)Nc2ccccc2C(F)(F)F)cc1 (centres undefined)	5	94*	i	-0.52	-1	nt
O=C(Nc1nc(-c2ccccn2)cs1)c1ncc(Cl)c(Cl)c1Cl	98*	-8	i	0.5	26	-0.29
CCOC(=O)c1cc(-c2ccc3c(c2)OCO3)nc2onc(C)c12	15	-1	i	-1.5	78*	0.2
O=C(Cc1ccc(S(=O)(=O)N2CCCC2)s1)Nc1nc2c(s1)CCCC2	62*	-5	i	0.012	24	0.7
O=C(NC(=S)N1CCN(c2ccc(C(F)(F)F)cc2[N+](=O)[O-])CC1)c1cccs1	87*	0	i	64*	59	-0.79
O=C1/C(=C/c2ccncc2)Cc2ccccc21	-3	nt	nt	nt	nt	nt
c1ccc(C(NCCNC(c2ccccc2)c2ccccc2)c2ccccc2)cc1	105*	nt	nt	nt	nt	nt
N#CC1=C(c2ccccc2)/C(=C/c2ccccc2)OC1=O	57*	-1	i	nt	42	0.96
CSc1nc(Cl)c(Cc2ccc(OC(C)C)cc2)c(N(C)C)n1	-20	-4	i	0.18	63*	-0.18
CCOC(=O)c1cnc(SCCN2CCOCC2)nc1N	-4	-1	i	0.067	10	-0.16
O=C(CSc1nc(CCC2CCCC2)nc2ccccc12)NCc1ccc2c(c1)OCO2	-7	2	i	21*	-13	nt
CCOc1ccc(S(=O)(=O)N(C)CC(=O)NCc2ccccn2)cc1Cl	-1	nt	nt	nt	nt	nt
CCOc1ccc2c(c1)C(C)=CC(C)(C)N2S(=O)(=O)c1ccc(F)cc1	7	nt	nt	nt	nt	nt
C=CCn1c(=S)[nH]c2ccccc2c1=O	nt	7	i	nt	-2	nt
COc1ccc(C(=O)c2ccc(N(C)C)cc2)c2ccccc12	-6	-3	+	nt	48	nt
O=C(Nc1ccc(F)cc1)c1cc(-c2ccncc2)nc2c(Cl)cccc12	6	nt	nt	nt	nt	nt
CCCCOc1ccc2ccccc2c1C=O	9	-2	+	-0.79	24	1.1
COC(=O)C1=C(O)C(C(=O)OC)C(c2ccc(C)cc2)C(C#N)(C#N)C1c1ccc(C)cc1 (centres undefined)	?	4	i	nt	67*	nt
CCOC(=O)c1c(-c2cccs2)csc1NC(=O)C(C)(C)C	19	5	i	nt	60*	0.33
CCC(C)(C)NC(=O)CN(Cc1ccco1)C(=O)CCC(=O)Nc1nccs1	-4	nt	nt	nt	nt	nt
